# Assay results published in ChEMBL document CHEMBL1136796 (J Med Chem, 2003).
# pIC50: −log10 of the molar value. Counter-ions that a name gives are not always drawn.
# Tests used:
# K562 = assay: In vitro inhibitory concentration against human chronic myelogenous leukemia K562 cell growth; type: functional, cell-based
# Tubulin = Tubulin (Sus scrofa, UniProt P02554+P02550); assay: In vitro inhibition of maximum porcine tubulin assembly rate after 20 min at 37 degrees C; type: functional
# NCI-H460 [1] = assay: Tested for induction of cellular death in Human lung H-460 tumor cell line in Propidium Iodide Monolayer Assay; type: functional, cell-based
# Method in brief: (§1)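 Propidium iodide monolayer assay: cells seeded at 1 × 10^5 or 5 × 10^4 cells/mL, 24 h recovery, drug in triplicate for 3–6 days by doubling time; PI 25 μg/mL added, fluorescence (ex 530/em 620 nm) read before and after freezing at −18 °C for 24 h; viable cells from the difference; % T/C versus concentration.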
# MAXF401 cell line = assay: Tested for induction of cellular death in Human breast 401NL tumor cell line in Propidium Iodide Monolayer Assay; type: functional, cell-based; method in brief: as §1
# MCF7 = assay: Tested for induction of cellular death in Human breast MCF-7 tumor cell line in Propidium Iodide Monolayer Assay; type: functional, cell-based; method in brief: as §1
# LXFL 529 = assay: Tested for induction of cellular death in Human lung LXF 529L tumor cell line in Propidium Iodide Monolayer Assay; type: functional, cell-based; method in brief: as §1
# [2] = tested on: Lung LXF 629L tumor cell line; assay: Tested for induction of cellular death in Human lung LXF 629L tumor cell line in Propidium Iodide Monolayer Assay; type: functional, cell-based; method in brief: as §1
# SF-268 [3] = assay: Tested for induction of cellular death in Human ZNS SF-268 tumor cell line in Propidium Iodide Monolayer Assay; type: functional, cell-based; method in brief: as §1
# RXF 944 = assay: Tested for induction of cellular death in Human renal RXF 944L tumor cell line in Propidium Iodide Monolayer Assay; type: functional, cell-based; method in brief: as §1
# Sus scrofa = species on record: Sus scrofa; assay: In vitro inhibitory concentration against tubulin assembly; type: functional
# KB = assay: Cytotoxic activity against cellular metabolic activity of Cervix KB/HeLa tumor cell line using XTT proliferation assay after incubation with the compound for 48 h; type: functional, cell-based; conditions: Homo sapiens
# SF-268 [4] = assay: Cytotoxic activity against cellular metabolic activity of Glioma SF-268 tumor cell line using XTT proliferation assay after incubation with the compound for 48 h; type: functional, cell-based; conditions: Homo sapiens, SF-268, 48 h
# RKO [5] = assay: Cytotoxic activity against human colon adenocarcinoma RKO cells with ectopic inducible expression of cyclin-dependent kinase inhibitor p27kip1; type: functional, cell-based
# RKO [6] = assay: Cytotoxic activity against human colon adenocarcinoma RKO cells without ectopic inducible expression of cyclin-dependent kinase inhibitor p27kip1; type: functional, cell-based
# SK-OV-3 = assay: Cytotoxic activity against cellular metabolic activity of Ovary SKOV3 tumor cell line using XTT proliferation assay after incubation with the compound for 48 h; type: functional, cell-based; conditions: Homo sapiens, SK-OV-3, 48 h
# NCI-H460 [7] = assay: Cytotoxic activity against cellular metabolic activity of Lung NCI-H460 tumor cell line using XTT proliferation assay after incubation with the compound for 48 h; type: functional, cell-based; conditions: Homo sapiens, NCI-H460, 48 h
# Method in brief: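 NCI-H460 human lung tumor cells seeded at 1 × 10^3 cells/well in microtiter plates and exposed to a range of compound concentrations for 48 h. Proliferation read as cellular metabolic activity by XTT. At least two replicates (n = 2); IC50 obtained from dose–response curves by nonlinear regression.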
# LT12 tumor cell line [8] = assay: Antiproliferative activity against LT12 phenotype LT12 MDR tumor cell line; type: functional, cell-based; conditions: Rattus norvegicus
# L1210 [9] = assay: Antiproliferative activity against L1210 phenotype L1210 VCR tumor cell line; type: functional, cell-based; conditions: Mus musculus
# L1210 [10] = assay: Antiproliferative activity against L1210 tumor cell line; type: functional, cell-based; conditions: Mus musculus
# P388/ADR = assay: Antiproliferative activity against P388 phenotype P388 ADR tumor cell line; type: functional, cell-based; conditions: Mus musculus
# LT12 tumor cell line [11] = assay: Antiproliferative activity against LT12 tumor cell line; type: functional, cell-based; conditions: Rattus norvegicus
# P388 (Mus musculus) = assay: Antiproliferative activity against P388 tumor cell line
compound,measurement,setting,value
COc1ccc(CC2c3ccccc3C(=O)c3ccccc32)cc1O,pIC50,K562,5.15
same,IC50,Tubulin,2300 nM
O=C1c2ccccc2C(=Cc2ccccc2)c2ccccc21,pIC50,K562,5.70
same,IC50,Tubulin,4400 nM
COc1ccc(/C=C\c2cc(OC)c(OC)c(OC)c2)cc1O [COMBRETASTATIN A4],pIC50,K562,7.70
COc1cc(C=C2c3ccccc3C(=O)c3ccccc32)cc(OC)c1OC,pIC50,K562,5.40
same,IC50,Tubulin,10000 nM
COc1cc(CC2c3ccccc3C(=O)c3ccccc32)cc(OC)c1,IC50,Tubulin,10000 nM
O=C1c2ccccc2C(=Cc2ccc3c(c2)OCO3)c2ccccc21,pIC50,K562,6.05
COc1ccc(C=C2c3ccccc3C(=O)c3ccccc32)cc1,pIC50,NCI-H460 [1],6.30
same,pIC50,MAXF401 cell line,6.52
same,pIC50,MCF7,6.25
same,pIC50,LXFL 529,6.59
same,pIC50,[2],6.89
same,pIC50,SF-268 [3],6.05
same,pIC50,RXF 944,6.15
same,pIC50,K562,7.22
same,IC50,Tubulin,760 nM
same,pIC50,Sus scrofa,> 6.00
O=C1c2ccccc2C(=Cc2cc(O)c(O)c(O)c2)c2ccccc21,pIC50,K562,4.70
same,IC50,Tubulin,> 10000 nM
COc1ccc(C=C2c3ccccc3C(=O)c3ccccc32)c(O)c1,pIC50,K562,7.15
same,IC50,Tubulin,1200 nM
same,pIC50,Sus scrofa,5.92
O=C1c2ccccc2C(=Cc2cc(Cl)cc(Cl)c2)c2ccccc21,pIC50,K562,5.22
same,IC50,Tubulin,> 10000 nM
CC[C@]1(O)C[C@@H]2CN(CCc3c([nH]c4ccccc34)[C@@](C(=O)OC)(c3cc4c(cc3OC)N(C)[C@H]3[C@@](O)(C(=O)OC)[C@H](OC(C)=O)[C@]5(CC)C=CCN6CC[C@]43[C@@H]65)C2)C1 [VINBLASTINE SULFATE],pIC50,K562,9.00
COc1ccc(CC2c3ccccc3C(=O)c3ccccc32)cc1OC(=O)c1ccccc1,IC50,Tubulin,> 10000 nM
O=C1c2ccccc2C(=Cc2ccc(OCc3ccccc3)cc2)c2ccccc21,pIC50,K562,4.66
same,IC50,Tubulin,> 10000 nM
O=C1c2ccccc2C(=Cc2ccc(O)cc2)c2ccccc21,pIC50,K562,6.10
same,IC50,Tubulin,2500 nM
COc1cc2c(c(OC)c1OC)-c1ccc(OC)c(=O)cc1[C@@H](NC(C)=O)CC2 [COLCHICINE],pIC50,KB,7.52
same,pIC50,SF-268 [4],7.30
same,pIC50,RKO [5],< 5.00
same,pIC50,RKO [6],7.70
same,pIC50,K562,7.70
same,pIC50,SK-OV-3,7.30
same,pIC50,NCI-H460 [7],7.15
O=C1c2ccccc2C(=Cc2cc(Br)c(O)c(Br)c2)c2ccccc21,pIC50,K562,6.80
same,IC50,Tubulin,480 nM
O=C1c2ccccc2C(=Cc2ccc(C(F)(F)F)cc2)c2ccccc21,pIC50,K562,< 4.70
COC(=O)c1cc(C=C2c3ccccc3C(=O)c3ccccc32)ccc1O,pIC50,K562,5.85
same,IC50,Tubulin,> 10000 nM
O=C1c2ccccc2C(=Cc2ccc([N+](=O)[O-])cc2)c2ccccc21,pIC50,K562,5.52
COc1cc(C=C2c3ccccc3C(=O)c3ccccc32)cc(OC)c1O,pIC50,NCI-H460 [1],5.51
same,pIC50,MAXF401 cell line,6.62
same,pIC50,MCF7,5.38
same,pIC50,LXFL 529,5.13
same,pIC50,[2],6.14
same,pIC50,SF-268 [3],6.21
same,pIC50,RXF 944,6.82
same,pIC50,K562,6.77
same,IC50,Tubulin,630 nM
same,pIC50,Sus scrofa,> 6.00
CC[C@]1(O)C[C@@H]2CN(CCc3c([nH]c4ccccc34)[C@@](C(=O)OC)(c3cc4c(cc3OC)N(C)[C@H]3[C@@](O)(C(N)=O)[C@H](O)[C@]5(CC)C=CCN6CC[C@]43[C@@H]65)C2)C1 [VINDESINE],pIC50,LT12 tumor cell line [8],6.59
same,pIC50,L1210 [9],< 5.30
same,pIC50,L1210 [10],7.70
same,pIC50,P388/ADR,5.96
same,pIC50,LT12 tumor cell line [11],9.00
same,pIC50,P388 (Mus musculus),8.00
COc1cc(CC2c3ccccc3C(=O)c3ccccc32)cc(OC)c1OC,pIC50,K562,< 4.10
same,IC50,Tubulin,> 10000 nM
COc1ccc(CC2c3ccccc3C(=O)c3ccccc32)cc1,pIC50,K562,4.60
same,IC50,Tubulin,2600 nM
COc1cc(C=C2c3ccccc3C(=O)c3ccccc32)ccc1O,pIC50,NCI-H460 [1],5.63
same,pIC50,MAXF401 cell line,5.82
same,pIC50,MCF7,5.60
same,pIC50,LXFL 529,5.49
same,pIC50,[2],5.68
same,pIC50,SF-268 [3],5.53
same,pIC50,RXF 944,5.55
same,pIC50,K562,5.85
same,IC50,Tubulin,630 nM
same,pIC50,Sus scrofa,> 6.00
COc1ccc(C=C2c3ccccc3C(=O)c3ccccc32)cc1OC,pIC50,K562,6.22
same,IC50,Tubulin,1700 nM
COc1ccc(CC2c3ccccc3C(=O)c3ccccc32)cc1OC,pIC50,K562,4.21
same,IC50,Tubulin,> 10000 nM
O=C1c2ccccc2C(=Cc2ccc(O)c(O)c2)c2ccccc21,pIC50,NCI-H460 [1],> 8.00
same,pIC50,MAXF401 cell line,6.68
same,pIC50,MCF7,7.40
same,pIC50,LXFL 529,5.79
same,pIC50,[2],6.59
same,pIC50,SF-268 [3],5.94
same,pIC50,RXF 944,7.52
same,pIC50,K562,7.22
same,IC50,Tubulin,1800 nM
CC(C)(C)c1cc(C=C2c3ccccc3C(=O)c3ccccc32)cc(C(C)(C)C)c1O,pIC50,K562,4.41
COc1cccc(C=C2c3ccccc3C(=O)c3ccccc32)c1O,pIC50,NCI-H460 [1],5.48
same,pIC50,MAXF401 cell line,7.70
same,pIC50,MCF7,6.10
same,pIC50,LXFL 529,5.35
same,pIC50,[2],5.69
same,pIC50,SF-268 [3],6.01
same,pIC50,RXF 944,6.44
same,pIC50,K562,6.14
same,IC50,Tubulin,910 nM
same,pIC50,Sus scrofa,> 6.00
COc1cccc2c1C(=O)c1c(O)c3c(c(O)c1C2=O)C[C@@](O)(C(=O)CO)C[C@@H]3O[C@H]1C[C@H](N)[C@H](O)[C@H](C)O1 [DOXORUBICIN],pIC50,NCI-H460 [1],5.76
same,pIC50,MAXF401 cell line,8.00
same,pIC50,LXFL 529,7.52
same,pIC50,[2],7.15
same,pIC50,RXF 944,7.22
same,pIC50,K562,8.00
Cc1cc(C=C2c3ccccc3C(=O)c3ccccc32)cc(C)c1O,pIC50,K562,6.10
same,IC50,Tubulin,910 nM
COc1cc(C=C2c3ccccc3C(=O)c3ccccc32)cc(OC)c1,pIC50,K562,6.22
same,IC50,Tubulin,> 10000 nM
CCOC(=O)c1ccc(C=C2c3ccccc3C(=O)c3ccccc32)cc1,pIC50,K562,6.15
